# Experimental data taken from ChEMBL document CHEMBL3286371, “wALADin benzimidazoles differentially modulate the function of porphobilinogen synthase orthologs” (J Med Chem, 2014).
# The source made the active and inactive calls. The rule behind the calls is not given here.
# Tests used:
# [1] = target: T1, Delta-aminolevulinic acid dehydratase (Wolbachia sp. subsp. Brugia malayi (strain TRS)) (UniProt Q5GSR3); conditions: 25 to 2500 uM
# T1 sequence (whole entry): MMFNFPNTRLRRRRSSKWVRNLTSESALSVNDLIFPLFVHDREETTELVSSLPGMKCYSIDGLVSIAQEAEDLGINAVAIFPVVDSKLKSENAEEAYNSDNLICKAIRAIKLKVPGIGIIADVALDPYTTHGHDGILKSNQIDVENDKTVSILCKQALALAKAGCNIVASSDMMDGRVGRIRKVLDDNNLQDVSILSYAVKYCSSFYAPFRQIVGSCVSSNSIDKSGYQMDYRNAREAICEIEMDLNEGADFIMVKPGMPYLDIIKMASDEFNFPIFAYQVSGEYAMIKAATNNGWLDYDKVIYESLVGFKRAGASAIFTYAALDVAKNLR
# [2] = target: T2, Delta-aminolevulinic acid dehydratase (Escherichia coli (strain K12)) (UniProt P0ACB2); assay: Stimulation of Escherichia coli recombinant PBGS using 5-ALA as substrate relative to control
# T2 sequence (whole entry): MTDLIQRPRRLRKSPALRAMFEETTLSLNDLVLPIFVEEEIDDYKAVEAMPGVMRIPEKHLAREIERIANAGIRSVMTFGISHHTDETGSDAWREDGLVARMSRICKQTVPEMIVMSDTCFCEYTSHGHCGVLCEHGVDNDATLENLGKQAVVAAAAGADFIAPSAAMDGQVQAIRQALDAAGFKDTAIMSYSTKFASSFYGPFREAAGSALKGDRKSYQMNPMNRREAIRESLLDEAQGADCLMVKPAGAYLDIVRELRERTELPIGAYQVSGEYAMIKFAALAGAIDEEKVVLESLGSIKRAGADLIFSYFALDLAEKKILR
# In short: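 E. coli PBGS at 200 nM subunit in 100 mM BTP-HCl pH 8.1 with 1 mM MgCl2, 10 μM ZnCl2, 5 mM DTT and 0.2 mM 5-ALA, 10 min at 36 °C. Porphobilinogen detected with Ehrlich's reagent. EC50 by log(agonist) vs response variable-slope fit.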
# [3] = target: T3, Delta-aminolevulinic acid dehydratase (Wolbachia sp. subsp. Brugia malayi (strain TRS), UniProt Q5GSR3); assay: Inhibition of C-terminal His-tagged Wolbachia PBGS using 5-ALA as substrate
# T3 sequence (Q5GSR3 whole entry): T1 sequence (whole entry)
# [4] = target: T4, Delta-aminolevulinic acid dehydratase, chloroplastic (Pisum sativum) (UniProt P30124); assay: Non-competitive inhibition of Pisum sativum PBGS using 5-ALA as substrate at 6.25 to 100 uM; conditions: Lathyrus oleraceus
# T4 sequence (whole entry): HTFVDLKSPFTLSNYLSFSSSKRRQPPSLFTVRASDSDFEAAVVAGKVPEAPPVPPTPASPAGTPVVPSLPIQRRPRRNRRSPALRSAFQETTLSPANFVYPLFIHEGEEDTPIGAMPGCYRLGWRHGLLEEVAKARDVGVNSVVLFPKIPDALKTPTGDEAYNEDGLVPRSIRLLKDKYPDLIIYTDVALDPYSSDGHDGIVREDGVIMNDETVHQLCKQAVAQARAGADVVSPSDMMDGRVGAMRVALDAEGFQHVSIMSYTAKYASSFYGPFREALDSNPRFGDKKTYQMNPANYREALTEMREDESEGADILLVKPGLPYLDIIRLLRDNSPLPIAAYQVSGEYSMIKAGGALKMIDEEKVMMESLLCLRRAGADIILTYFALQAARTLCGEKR
# [5] = target: T2, Delta-aminolevulinic acid dehydratase (Escherichia coli (strain K12)); assay: Inhibition of Escherichia coli recombinant PBGS using 5-ALA as substrate at 50 to 200 uM at pH 7 to 8.5 by buffer scan assay in presence of KCl
# [6] = target: Delta-aminolevulinic acid dehydratase (Pseudomonas aeruginosa (strain ATCC 15692 / PAO1 / 1C / PRS 101 / LMG12228)) (UniProt Q59643); assay: Stimulation of Pseudomonas aeruginosa PAO1 recombinant PBGS
# [7] = target: T2, Delta-aminolevulinic acid dehydratase (Escherichia coli (strain K12)); assay: Stimulation of Escherichia coli recombinant PBGS using 5-ALA as substrate at 10 to 1000 uM at pH 8 in presence of MgCl2 and KCl
# [8] = target: T2, Delta-aminolevulinic acid dehydratase (Escherichia coli (strain K12)); assay: Stimulation of Escherichia coli recombinant PBGS using 5-ALA as substrate at 10 to 1000 uM at pH 8 in presence of 0.1 to 10000 uM MgCl2
# [9] = target: T5, Delta-aminolevulinic acid dehydratase (Drosophila melanogaster, UniProt Q9VTV9); assay: Inhibition of Drosophila melanogaster recombinant PBGS using 5-ALA as substrate
# T5 sequence (Q9VTV9 whole entry): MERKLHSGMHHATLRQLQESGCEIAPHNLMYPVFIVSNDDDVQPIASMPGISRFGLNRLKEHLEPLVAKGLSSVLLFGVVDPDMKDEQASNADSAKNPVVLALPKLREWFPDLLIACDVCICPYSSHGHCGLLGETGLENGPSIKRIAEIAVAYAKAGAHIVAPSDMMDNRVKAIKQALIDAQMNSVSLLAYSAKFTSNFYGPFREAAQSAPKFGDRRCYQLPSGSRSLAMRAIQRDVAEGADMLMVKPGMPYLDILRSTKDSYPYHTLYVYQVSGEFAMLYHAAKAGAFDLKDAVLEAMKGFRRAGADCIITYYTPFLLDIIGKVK
# [10] = target: Delta-aminolevulinic acid dehydratase (Pseudomonas aeruginosa (strain ATCC 15692 / PAO1 / 1C / PRS 101 / LMG12228)) (UniProt Q59643); assay: Stimulation of Pseudomonas aeruginosa PAO1 recombinant PBGS using 5 mM 5-ALA as substrate assessed as effect on Km at 50 to 200 uM at pH 8 by Michaelis-Menten plot analysis in presence of MgCl2
# In short: (§1)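 Mg2+ or substrate response curves recorded with and without wALADin1; VMAX, KM and Mg2+ affinity derived from the fits.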
# [11] = target: Delta-aminolevulinic acid dehydratase (Pseudomonas aeruginosa (strain ATCC 15692 / PAO1 / 1C / PRS 101 / LMG12228)) (UniProt Q59643); assay: Inhibition of Pseudomonas aeruginosa PAO1 recombinant PBGS assessed as inhibition of octamer-inducing effect of K+ by nondenaturing PAGE analysis
# In short: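 PaPBGS (3 μg) preincubated 20 min at 37 °C in assay buffer with 1 mM Mg2+, 100 mM K+ and wALADin1, no 5-ALA. Run on 7.5% nondenaturing PAGE at 4 °C for 15–20 h. Coomassie for oligomer state; in-gel activity with 500 μM 5-ALA stained with Ehrlich's reagent.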
# [12] = target: T1, Delta-aminolevulinic acid dehydratase (Wolbachia sp. subsp. Brugia malayi (strain TRS)); conditions: 25 to 2500 uM; remark: listed apart in the source
# [13] = target: Delta-aminolevulinic acid dehydratase (Pseudomonas aeruginosa (strain ATCC 15692 / PAO1 / 1C / PRS 101 / LMG12228)) (UniProt Q59643); assay: Stimulation of Pseudomonas aeruginosa PAO1 recombinant PBGS using 5 mM 5-ALA as substrate assessed as change in enzyme affinity for Mg2+ at 10 to 10000 uM at pH 8 by buffer scan assay in presence of MgCl2
# In short: as §1
# [14] = target: T1, Delta-aminolevulinic acid dehydratase (Wolbachia sp. subsp. Brugia malayi (strain TRS)); conditions: 25 to 2500 uM; remark: listed apart in the source
# [15] = target: Delta-aminolevulinic acid dehydratase (Pseudomonas aeruginosa (strain ATCC 15692 / PAO1 / 1C / PRS 101 / LMG12228)) (UniProt Q59643); assay: Stimulation of Pseudomonas aeruginosa PAO1 recombinant PBGS using 5 mM 5-ALA as substrate assessed as increase in Vmax at 50 to 200 uM at pH 8 by buffer scan assay in presence of 1 mM MgCl2 and 1 to 1000 mM KCl
# [16] = target: T1, Delta-aminolevulinic acid dehydratase (Wolbachia sp. subsp. Brugia malayi (strain TRS)); conditions: 25 to 2500 uM; remark: listed apart in the source
# Chain of Delta-aminolevulinic acid dehydratase (Pseudomonas aeruginosa (strain ATCC 15692 / PAO1 / 1C / PRS 101 / LMG12228)) (Q59643 whole entry): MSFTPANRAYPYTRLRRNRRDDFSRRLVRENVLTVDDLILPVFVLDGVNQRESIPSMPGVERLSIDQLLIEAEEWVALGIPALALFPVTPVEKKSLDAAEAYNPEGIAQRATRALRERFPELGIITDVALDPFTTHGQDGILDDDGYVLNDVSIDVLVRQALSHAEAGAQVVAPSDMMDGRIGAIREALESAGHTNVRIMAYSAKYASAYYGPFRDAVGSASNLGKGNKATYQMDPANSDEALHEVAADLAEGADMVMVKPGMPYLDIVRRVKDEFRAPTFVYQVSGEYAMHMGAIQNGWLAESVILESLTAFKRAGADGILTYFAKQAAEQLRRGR
smiles,measurement,setting,value
O=C(O)c1ccc2c(c1)nc(CCNC(=O)c1cccs1)n2Cc1cccc(C(F)(F)F)c1,inhibition,[1],Active
same,Smax,[2],120%
same,IC50,[3],11.1 µM
same,inhibition,[4],Active
same,inhibition,[5],Active
same,Activity,[6],20%
same,Activity,[7],Active
same,Activity,[8],Active
same,IC50,[9],1110 µM
same,Activity,[10],inactive
same,inhibition,[11],Dose-dependent effect
same,inhibition,[12],inactive
same,Activity,[13],Active
same,inhibition,[14],inactive
same,Activity,[15],Active
same,inhibition,[16],Active
